Experiment [1] deals with T1, 5-hydroxytryptamine receptor 2C (Homo sapiens, UniProt P28335).
T1 sequence (P28335 whole entry): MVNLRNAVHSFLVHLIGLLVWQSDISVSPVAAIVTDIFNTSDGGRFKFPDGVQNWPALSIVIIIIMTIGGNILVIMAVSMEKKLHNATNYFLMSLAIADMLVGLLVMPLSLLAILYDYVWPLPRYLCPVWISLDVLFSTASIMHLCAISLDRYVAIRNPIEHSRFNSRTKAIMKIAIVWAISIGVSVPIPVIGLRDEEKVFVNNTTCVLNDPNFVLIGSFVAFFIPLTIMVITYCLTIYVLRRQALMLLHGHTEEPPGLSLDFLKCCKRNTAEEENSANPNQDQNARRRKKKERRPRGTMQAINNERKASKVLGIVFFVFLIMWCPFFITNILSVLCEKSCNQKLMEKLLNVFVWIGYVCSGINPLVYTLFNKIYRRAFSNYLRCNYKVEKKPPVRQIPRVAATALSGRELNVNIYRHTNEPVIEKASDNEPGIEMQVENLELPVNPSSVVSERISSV
Kind of experiment: Agonist activity at recombinant human 5HT2C-INI receptor expressed in Flp-In-293 cells assessed as calcium flux by FLIPR assay. The format is functional, cell-based. Background: A change in cytosolic calcium serves as a functional read-out for many receptors and channels.

Experiment [2] addresses T2, 5-hydroxytryptamine receptor 2B (Homo sapiens, UniProt P41595).
For experiment [3], the target named is T3, 5-hydroxytryptamine receptor 2A (Homo sapiens, UniProt P28223).
T3 sequence (P28223 whole entry): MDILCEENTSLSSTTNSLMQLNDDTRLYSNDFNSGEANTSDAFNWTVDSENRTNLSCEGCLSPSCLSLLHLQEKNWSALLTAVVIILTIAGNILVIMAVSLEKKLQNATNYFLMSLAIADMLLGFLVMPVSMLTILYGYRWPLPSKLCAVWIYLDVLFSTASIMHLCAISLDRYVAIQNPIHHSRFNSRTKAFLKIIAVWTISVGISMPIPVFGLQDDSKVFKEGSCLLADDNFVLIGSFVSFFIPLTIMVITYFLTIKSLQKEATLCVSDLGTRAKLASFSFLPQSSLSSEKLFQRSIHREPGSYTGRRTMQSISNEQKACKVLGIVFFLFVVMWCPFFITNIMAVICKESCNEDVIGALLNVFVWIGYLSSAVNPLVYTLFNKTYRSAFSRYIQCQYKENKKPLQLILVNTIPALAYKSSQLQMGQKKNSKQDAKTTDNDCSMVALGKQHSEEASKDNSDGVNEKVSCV
Experiment [4] has as its target T4, 5-hydroxytryptamine receptor 2C (Homo sapiens) (UniProt P28335).
T4 sequence (whole entry): T1 sequence (P28335 whole entry)
Kind of experiment: Agonist activity at recombinant human 5HT2C-INI receptor expressed in Flp-In-293 cells assessed as calcium flux by FLIPR assay relative to 5-HT. The format is functional, cell-based.

Experiment [5] addresses T2, 5-hydroxytryptamine receptor 2B. Kind of experiment: Agonist activity at recombinant human 5HT2B receptor expressed in Flp-In-293 cells assessed as calcium flux by FLIPR assay relative to 5-HT. The format is functional, cell-based.
For experiment [6], the target named is T3, 5-hydroxytryptamine receptor 2A. The experiment can be described thus: Agonist activity at human 5HT2A receptor expressed in Flp-In-293 cells assessed as calcium flux by FLIPR assay relative to 5-HT. The format is functional, cell-based.
The species named for experiment [7] is Homo sapiens. Kind of experiment: Selectivity ratio of EC50 for recombinant human 5HT2B receptor to EC50 for recombinant human 5HT2C-INI receptor. A digest of the protocol:
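Calcium flux measured by FLIPR in Flp-In-293 cells stably expressing human 5-HT2B or 5-HT2C-INI receptors.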

In experiment [8] the target is Serotonin 2 receptors; 5-HT2a & 5-HT2c (Homo sapiens) (UniProt P28223+P28335). The experiment can be described thus: Selectivity ratio of EC50 for recombinant human 5HT2A receptor to EC50 for recombinant human 5HT2C-INI receptor.
Serotonin 2 receptors; 5-HT2a & 5-HT2c (Homo sapiens), sequence (P28223 whole entry, looked up, one chain of several): as the sequence (P28223 whole entry) above

Each structure is given as a SMILES string.

T2 sequence (P41595 whole entry): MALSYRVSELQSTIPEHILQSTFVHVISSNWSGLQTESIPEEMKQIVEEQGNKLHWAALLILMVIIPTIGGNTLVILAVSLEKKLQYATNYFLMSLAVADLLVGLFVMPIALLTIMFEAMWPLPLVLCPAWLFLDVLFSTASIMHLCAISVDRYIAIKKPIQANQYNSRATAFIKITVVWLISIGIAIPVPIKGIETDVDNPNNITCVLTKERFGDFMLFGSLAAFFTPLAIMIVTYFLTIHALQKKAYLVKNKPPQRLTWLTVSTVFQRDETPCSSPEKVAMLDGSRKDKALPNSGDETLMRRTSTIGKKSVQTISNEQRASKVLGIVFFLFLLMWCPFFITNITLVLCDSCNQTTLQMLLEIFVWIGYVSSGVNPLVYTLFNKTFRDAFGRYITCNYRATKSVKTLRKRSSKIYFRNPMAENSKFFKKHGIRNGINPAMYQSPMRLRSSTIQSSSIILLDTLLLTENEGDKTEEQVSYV

As to `C=CCOc1ccc(F)c(Cl)c1C1CC1CN` (single isomer, unassigned; (+)) [listing 1 of 2 here], the EC50 in experiment [1] (read-out: pEC50 (converted)) is 97.7 nM.
For the compound `COc1ccc(Cl)c(F)c1C1CC1CN` (single isomer, unassigned; (+)) [listing 1 of 2 here], the EC50 in experiment [1] (read-out: EC50) was found to be 13 nM; in experiment [2] it was 354 nM; in experiment [3], 212 nM.
`C=CCOc1cc(F)c(Cl)cc1C1CC1CN` (single isomer, unassigned; (+)) [listing 1 of 2 here] had an EC50 in experiment [2] of 1000 nM.
For `COc1cc(F)c(Cl)cc1C1CC1CN` (single isomer, unassigned; (+)) [listing 1 of 2 here], the EC50 in experiment [1] (read-out: EC50) was 7.6 nM; in experiment [1] (read-out: pEC50 (converted)), 7.76 nM; in experiment [2] it was 25 nM; in experiment [3] it was 81 nM.
On to `COc1ccc(F)c(F)c1C1CC1CN` (single isomer, unassigned; (+)) [listing 1 of 2 here], for which the EC50 in experiment [1] (read-out: EC50) came out at 9.5 nM; in experiment [2], 209 nM; in experiment [3], 437 nM.
`C=CCOc1cc(Cl)c(Cl)cc1C1CC1CN` (single isomer, unassigned; (+)): the Emax (commonly the maximal effect, on the per cent scale that the assay sets) in experiment [4] is 88%.
`C=CCOc1cc(F)c(Cl)cc1C1CC1CN` (single isomer, unassigned; (+)) [listing 2 of 2 here]: the Emax came out at 87% in experiment [4] and 34% in experiment [5].
With `C=CCOc1ccc(Cl)c(Cl)c1C1CC1CN` (single isomer, unassigned; (+)), the maximum response (Emax) in experiment [4] turned out to be 70%.
Still for that read-out and setting: to `C=CCOc1ccc(Cl)c(F)c1C1CC1CN` (single isomer, unassigned; (+)) belongs 90%; to `C=CCOc1ccc(F)c(Cl)c1C1CC1CN` (single isomer, unassigned; (+)) [listing 2 of 2 here], 92%.
For the compound `C=CCOc1ccc(F)c(F)c1C1CC1CN` (single isomer, unassigned; (+)), the results for the Emax in experiment [4] and in experiment [5] were 100% and 35%, respectively.
Turning to `COc1cc(Cl)c(Cl)cc1C1CC1CN` (single isomer, unassigned; (+)), the Emax in experiment [4] was determined as 95%; in experiment [6], 85%.
As to `COc1cc(F)c(Cl)cc1C1CC1CN` (single isomer, unassigned; (+)) [listing 2 of 2 here], the values for the Emax in experiment [4], in experiment [5] and in experiment [6] were 97%, 59% and 93%, respectively.
Turning to `COc1cc(F)c(F)cc1C1CC1CN` (single isomer, unassigned; (+)), the Emax in experiment [4] turned out to be 108%; in experiment [5], 69%.
`COc1ccc(Cl)c(F)c1C1CC1CN` (single isomer, unassigned; (+)) [listing 2 of 2 here]: the results for the Emax in experiment [4], in experiment [5] and in experiment [6] were 92%, 52% and 85%, respectively.
For the compound `COc1ccc(F)c(F)c1C1CC1CN` (single isomer, unassigned; (+)) [listing 2 of 2 here], the Emax was 108% in experiment [4], 64% in experiment [5] and 79% in experiment [6].
For `NCC1CC1c1c(OCCF)ccc(Cl)c1Cl` (single isomer, unassigned; (+)), in experiment [4], the Emax turned out to be 90%.
The same measure, in the same setting: to `NCC1CC1c1c(OCCF)ccc(F)c1Cl` (single isomer, unassigned; (+)) belongs 86%; to `NCC1CC1c1c(OCCF)ccc(F)c1F` (single isomer, unassigned; (+)), 96%.
On the same count and under the same terms, the figure for `NCC1CC1c1cc(Cl)c(Cl)cc1OCCF` (single isomer, unassigned; (+)) is 87%.
Turning to `NCC1CC1c1cc(Cl)c(F)cc1OCCF` (single isomer, unassigned; (+)), the results for the Emax in experiment [4] and in experiment [5] were 87% and 39%, respectively.
As for `NCC1CC1c1cc(F)c(F)cc1OCCF` (single isomer, unassigned; (+)), the Emax in experiment [4] amounted to 95%.
With `C=CCOc1ccc(F)c(Cl)c1C1CC1CN` (single isomer, unassigned; (-)) [listing 1 of 2 here], the EC50 in experiment [1] (read-out: EC50) is 104 nM.
Turning to `COc1cc(F)c(F)cc1C1CC1CN` (single isomer, unassigned; (-)) [listing 1 of 2 here], in experiment [3], the EC50 was 511 nM.
Consider `C=CCOc1cc(F)c(Cl)cc1C1CC1CN` (single isomer, unassigned; (-)), for which the Emax in experiment [4] came out at 77%; in experiment [5] it was 22%.
For the compound `C=CCOc1ccc(F)c(Cl)c1C1CC1CN` (single isomer, unassigned; (-)) [listing 2 of 2 here], the Emax in experiment [4] amounted to 89%.
On to `C=CCOc1ccc(F)c(F)c1C1CC1CN` (single isomer, unassigned; (-)), for which the Emax in experiment [4] amounted to 89%; in experiment [5] it was 26%.
For the compound `COc1cc(F)c(F)cc1C1CC1CN` (single isomer, unassigned; (-)) [listing 2 of 2 here], the Emax in experiment [4] turned out to be 104%; in experiment [5], 59%.
As to `COc1ccc(Cl)c(Cl)c1C1CC1CN` (single isomer, unassigned; (-)), the Ratio EC50 is 31 in experiment [7] and 40 in experiment [8]. Further, the Emax is 104% in experiment [4], 53% in experiment [5] and 88% in experiment [6].
On to `COc1ccc(Cl)c(F)c1C1CC1CN` (single isomer, unassigned; (-)), for which the figures for the Emax in experiment [4], in experiment [5] and in experiment [6] were 93%, 64% and 86%, respectively.
Consider `COc1ccc(F)c(Cl)c1C1CC1CN` (single isomer, unassigned; (-)), for which the Emax was 96% in experiment [4] and 72% in experiment [6].
As to `NCC1CC1c1c(OCCF)ccc(Cl)c1Cl` (single isomer, unassigned; (-)), the Emax in experiment [4] was 85%.
Same read-out and setting: to `NCC1CC1c1c(OCCF)ccc(Cl)c1F` (single isomer, unassigned; (-)) belongs 80%; to `NCC1CC1c1c(OCCF)ccc(F)c1F` (single isomer, unassigned; (-)), 78%; to `NCC1CC1c1cc(Cl)c(Cl)cc1OCCF` (single isomer, unassigned; (-)), 75%.
For `NCC1CC1c1cc(F)c(F)cc1OCCF` (single isomer, unassigned; (-)), the Emax in experiment [4] is 73%.
As for `COc1ccc(Cl)c(Cl)c1C1CC1CN` (stereo in doubt; (+)-20f), the Emax in experiment [4] turned out to be 98%; in experiment [5], 26%; in experiment [6] it was 78%.
Consider `COc1ccc(F)c(Cl)c1C1CC1CN` (stereo in doubt; (+)-20g), for which the Emax worked out at 89% in experiment [4] and 77% in experiment [6].
`NCC1CC1c1c(OCCF)ccc(Cl)c1F` (stereo in doubt; (+)-21d): the Emax in experiment [4] came out at 86%.
Take `COc1ccc(F)c(F)c1C1CC1CN` (stereo in doubt; (-)-20b): the Emax in experiment [4] was determined as 108%; in experiment [5] it was 62%; in experiment [6] it was 72%.
For the compound `COc1cc(F)c(Cl)cc1C1CC1CN` (stereo in doubt; (-)-20c) [listing 1 of 2 here], the figures for the EC50 in experiment [1] (read-out: EC50), in experiment [2] and in experiment [3] were 16 nM, 329 nM and 235 nM, respectively.
For the compound `COc1cc(F)c(Cl)cc1C1CC1CN` (stereo in doubt; (-)-20c) [listing 2 of 2 here], the Emax was found to be 98% in experiment [4], 44% in experiment [5] and 88% in experiment [6].
In the case of `COc1cc(Cl)c(Cl)cc1C1CC1CN` (stereo in doubt; (-)-20e), the maximum response (Emax) in experiment [4] was 89%; in experiment [6], 75%.
For the compound `NCC1CC1c1cc(Cl)c(F)cc1OCCF` (stereo in doubt; (-)-21c), the maximal response (Emax) in experiment [4] is 70%; in experiment [5], 26%.
Take `NCC1CC1c1c(OCCF)ccc(F)c1Cl` (stereo in doubt; (-)-21g): in experiment [4], the Emax was 80%.
For the compound `C=CCOc1ccc(Cl)c(F)c1C1CC1CN` (stereo in doubt; (-)-22d), the Emax in experiment [4] was determined as 87%.
As to `C=CCOc1cc(Cl)c(Cl)cc1C1CC1CN` (stereo in doubt; (-)-22e), in experiment [4], the Emax came to 84%.
With `C=CCOc1ccc(Cl)c(Cl)c1C1CC1CN` (stereo in doubt; (-)-22f), the Emax in experiment [4] was determined as 93%.
